Assay [1] addresses NS3 (Hepatitis C virus, UniProt A3EZJ3). Briefly: Inhibition of HCV NS3 protease. Also on record: species or system Hepacivirus hominis. The gist of the method: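 IC50 taken after a 30 min preincubation of enzyme with inhibitor. Each value is the mean of 2 independent measurements, with standard deviations within 35% of the mean.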
For assay [2], the target named is NS3 (Hepatitis C virus) (UniProt A3EZJ3). Briefly: Inhibition of HCV NS3 protease at 100 uM. The settings on record: Hepacivirus hominis.

Structures are written as SMILES. Where only a bound is given, the exact number is not on record here.

Usually IC50 stands for the midpoint of a concentration-inhibition curve. Higher therefore signals a need for much substance. One may read the inhibition as how much of the control response was suppressed.

Sequence of NS3 (Hepatitis C virus) (A3EZJ3 as listed by the source): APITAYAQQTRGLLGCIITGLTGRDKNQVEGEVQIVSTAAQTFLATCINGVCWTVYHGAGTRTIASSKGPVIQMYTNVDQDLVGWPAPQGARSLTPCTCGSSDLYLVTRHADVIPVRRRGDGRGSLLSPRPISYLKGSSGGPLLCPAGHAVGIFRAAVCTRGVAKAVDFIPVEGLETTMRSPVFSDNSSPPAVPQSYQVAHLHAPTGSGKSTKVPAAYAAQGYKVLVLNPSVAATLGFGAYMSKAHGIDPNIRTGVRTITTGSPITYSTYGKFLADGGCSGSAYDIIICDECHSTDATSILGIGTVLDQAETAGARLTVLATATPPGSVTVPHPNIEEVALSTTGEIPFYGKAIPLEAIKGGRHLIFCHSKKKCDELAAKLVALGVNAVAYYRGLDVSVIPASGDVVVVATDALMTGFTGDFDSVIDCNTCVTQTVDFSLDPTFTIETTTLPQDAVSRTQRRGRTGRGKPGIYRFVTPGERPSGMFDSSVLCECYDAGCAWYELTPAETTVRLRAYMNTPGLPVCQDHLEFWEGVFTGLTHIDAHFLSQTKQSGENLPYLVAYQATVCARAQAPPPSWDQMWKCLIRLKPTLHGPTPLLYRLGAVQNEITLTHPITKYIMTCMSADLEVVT
Sequence of NS3 (A3EZJ3 whole entry): as the sequence (A3EZJ3 as listed by the source) above

`CC(C)C[C@H](NC(=O)C1(Cc2ccc(Cl)s2)Cc2ccccc2N1)C(=O)NC(CC(F)F)C(=O)C(=O)O` (stereo partly specified) showed an IC50 in assay [1] of 3.7 µM.
Still for that read-out and setting: for `CC(C)C[C@H](NC(=O)C1(C2CCCCC2)Cc2ccccc2N1)C(=O)NC(CC(F)F)C(=O)C(=O)O` (single isomer, unassigned; diastereomer 1) the value was 69 µM; for `CC(C)C[C@H](NC(=O)C1(CC2CCC2)Cc2ccccc2N1)C(=O)NC(CC(F)F)C(=O)C(=O)O` (single isomer, unassigned; diastereomer 1), 34 µM; for `CC(C)C[C@H](NC(=O)C1(Cc2ccsc2C(=O)O)Cc2ccccc2N1)C(=O)NC(CC(F)F)C(=O)C(=O)O` (single isomer, unassigned; diastereomer 1), 0.7 µM.
In assay [2], `CC(C)C[C@H](NC(=O)C1Cc2ccccc2N1)C(=O)NC(CC(F)F)C(=O)C(=O)O` (single isomer, unassigned; diastereomer 1) showed an inhibition of less than 50%.
For `CC(C)C[C@H](NC(=O)C1Cc2ccccc2N1)C(=O)NC(CC(F)F)C(=O)C(=O)O` (single isomer, unassigned; diastereomer 2), inhibition in assay [1] was half-maximal at 50 µM (IC50).
Regarding `CC(C)C[C@H](NC(=O)C1(Cc2ccsc2C(=O)O)Cc2ccccc2N1)C(=O)NC(CC(F)F)C(=O)C(=O)O` (single isomer, unassigned; diastereomer 2), in assay [1], half-maximal inhibition (IC50) required 27 µM.
On the same count and under the same terms, next, `CC(C)C[C@H](NC(=O)C1Cc2ccc(OCC(=O)O)cc2N1)C(=O)NC(CC(F)F)C(=O)C(=O)O` (single isomer, unassigned; diastereomer 2): 27 µM.
Turning to `CC(C)C[C@H](NC(=O)C1(C2CCCCC2)Cc2ccccc2N1)C(=O)NC(CC(F)F)C(=O)C(=O)O` (single isomer, unassigned; diastereomer 2), the inhibition in assay [2] was less than 50%.
In assay [2], `CC(C)C[C@H](NC(=O)C1(CC2CCC2)Cc2ccccc2N1)C(=O)NC(CC(F)F)C(=O)C(=O)O` (single isomer, unassigned; diastereomer 2) gave an inhibition of less than 50%.
On to `CC(C)C[C@H](NC(=O)C1(Cc2ccsc2C(=O)O)Cc2ccccc2N1)C(=O)NC(CC(F)F)C(=O)C(=O)O` (single isomer, unassigned; diastereomer 3), for which the IC50 in assay [1] came to 38 µM.
Regarding `CC(C)C[C@H](NC(=O)C1Cc2ccc(OCC(=O)O)cc2N1)C(=O)NC(CC(F)F)C(=O)C(=O)O` (single isomer, unassigned; diastereomer 3), the inhibition in assay [2] is less than 50%.
On the same count and under the same terms, next, `CC(C)C[C@H](NC(=O)C1Cc2ccccc2N1)C(=O)NC(CC(F)F)C(=O)C(=O)O` (single isomer, unassigned; diastereomer 3): less than 50%.
As for `CC(C)C[C@H](NC(=O)C1(Cc2ccsc2C(=O)O)Cc2ccccc2N1)C(=O)NC(CC(F)F)C(=O)C(=O)O` (single isomer, unassigned; diastereomer 4), it took 73 µM to reach half-maximal inhibition in assay [1] (IC50).
With `CC(C)C[C@H](NC(=O)C1Cc2ccc(OCC(=O)O)cc2N1)C(=O)NC(CC(F)F)C(=O)C(=O)O` (single isomer, unassigned; diastereomer 4), in assay [2], the inhibition was less than 50%.
As to `CC(C)C[C@H](NC(=O)C1Cc2ccc(OCC(=O)O)cc2N1)C(=O)NC(CC(F)F)C(=O)C(=O)O` (stereo in doubt; 7m), the midpoint of inhibition in assay [1], the IC50, lay at 10 µM.

The values above are taken from ChEMBL document CHEMBL1149267, “The design and enzyme-bound crystal structure of indoline based peptidomimetic inhibitors of hepatitis C virus NS3 protease” (J Med Chem, 2004).
